Paper PMC10210236 (ACS Omega, 2023)
Entries after “also recorded” stand apart in the source; their conditions may differ.

Legend:
[1] = Equilibrium solubility / slurry experiment at pH 1.2, phase of residue; assay type: physicochemical; settings: pH 1.2 (0.1 N HCl)
Procedure, shortened: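 Equilibrium slurry of salt or free base in 0.1 N HCl, pH 1.2. Undissolved residue was characterized by DSC, TGA, PXRD profile fitting against the single-crystal structure, FESEM morphology, and FESEM-EDX chloride content to detect phase conversion, such as hydrochloride formation.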

[2] = Dissolution / intrinsic dissolution rate of pellets in pH 1.2; assay type: physicochemical; settings: neat drug; for pure drug dissolution value: gastric pH 1.2 (0.1 N HCl)
Procedure, shortened: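 Run in 0.1 N HCl, pH 1.2, simulating gastric conditions, in a 500 mL medium over 3 h with sampling from 15 to 180 min. Read-outs were cumulative amount dissolved and intrinsic dissolution rate, quantified separately for each drug component from the salt. Salt batch was scaled up by ethanol drop grinding, with phase purity checked by PXRD profile fitting. Leftover solids were characterized afterwards.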

[3] = system: BRAF^V600E melanoma cells Sk-Mel28; test: Cytotoxicity screening; assay type: cell-based; settings: Homo sapiens, SK-MEL-28
Procedure, shortened: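 Sk-Mel28 (human BRAF V600E melanoma) cells treated with test compound across a dose–response range. Survival percentage relative to control was read, and IC50 was taken from the curve. Two separate experiments were each run in duplicate, reported as mean ± SEM.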

[4] = system: ovarian cancer cell lines (A2780, 2008, A2780/CP, C13*); test: Cytotoxicity screening, ovarian lines taken together; assay type: cell-based; settings: Homo sapiens, read-out: IC50 range in ovarian cancer cell lines
2008 cells = test: Flow cytometric analysis of cell cycle; assay type: cell-based, human; settings: 48 h, concentration approx. IC50
C13* cells = test: Flow cytometric analysis of cell cycle; assay type: cell-based, human; settings: 48 h, concentration approx. IC50
Sk-Mel28 cells = test: Flow cytometric analysis of cell cycle; assay type: cell-based, human; settings: 48 h, concentration approx. IC50
[5] = cited from earlier work
[6] = system: 2008, C13*, and Sk-Mel28 cell lines; test: Flow cytometric analysis of cell cycle, statement for all three lines; assay type: cell-based, human; settings: 48 h, versus untreated

Row | Structure (SMILES) | solubility of the phase formed at pH 1.2 (in words) [1] | pure drug dissolution value [2] | cells in G0G1 phase (2008 cells) | cells in G2/M phase (2008 cells) | cells in S phase (2008 cells) | hypodiploid cells (2008 cells) | cells in G0G1 phase (C13* cells) | cells in G2/M phase (C13* cells) | cells in S phase (C13* cells) | hypodiploid cells (sub-G1) (C13* cells) | cells in G0G1 phase (Sk-Mel28 cells) | cells in G2/M phase (Sk-Mel28 cells) | cells in S phase (Sk-Mel28 cells) | hypodiploid cells (sub-G1) (Sk-Mel28 cells) | other results
1 | Cc1[nH]c2ccccc2c1CCNCc1ccc(/C=C/C(=O)NO)cc1.Cl [PAN·HCl] | high solubility | – | – | – | – | – | – | – | – | – | – | – | – | – | –
2 | CC(C)(C)c1nc(-c2cccc(NS(=O)(=O)c3c(F)cccc3F)c2F)c(-c2ccnc(N)n2)s1.O [DBF·MH] | comparatively less soluble; also recorded: very poor | – | – | – | – | – | – | – | – | – | – | – | – | – | –
3 | Cc1[nH]c2ccccc2c1CCNCc1ccc(/C=C/C(=O)NO)cc1 [PAN, panobinostat] | – | 10 mg cm^–2 min^–1 | 37.98% | 9.99% | 6.78% | 42.32% | 47.46% | 10.27% | 6.85% | 30.15% | 42.53% | 18.73% | 5.17% | 30.07% | cumulative drug dissolved at 15 min ([2]; pH 1.2, 500 mL, 15 min): 4.60 mg/L; cumulative drug dissolved at 180 min ([2]; pH 1.2, 500 mL, 180 min): 20.81 mg/L; IC50 [3]: 45.3 ± 12 nM; IC50 [4]: 4 to 9 nM; pKa (indole NH) [5]: 8.4
4 | CC(C)(C)c1nc(-c2cccc(NS(=O)(=O)c3c(F)cccc3F)c2F)c(-c2ccnc(N)n2)s1 [DBF, dabrafenib] | – | 80 mg cm^–2 min^–1 | 63.91% | 10.76% | 3.53% | 19.32% | 68.48% | 5.28% | 4.60% | 19.32% | 65.11% | 4.53% | 3.95% | 23.46% | cumulative drug dissolved, saturation value ([2]; pH 1.2, 500 mL): 12.18 mg/L; fold increase of hypodiploid cells [6]: ~4 fold
